Measured values: ChEMBL document CHEMBL1129784, “Decomposition pathways and in vitro HIV inhibitory effects of isoddA pronucleotides: toward a rational approach for intracellular delivery of nucleoside 5'-monophosphates” (J Med Chem, 1996)
Several values for one entry are separate records, joined by “and”; a condition that tells them apart may be missing. Equal entries are not always repeated.

Columns and labels:
[1] = Half life in CEM cell extracts (25 uM, 37 degree C); type: ADME, CCRF-CEM; details: human
Procedure, shortened: (§1)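 Incubated at 25 µM initial concentration and 37 °C in full CEM cell extract, in RPMI 1640 with 10% heat-inactivated fetal calf serum, or in freshly withdrawn human serum. Aliquots analysed by on-line cleaning HPLC (precolumn deproteinization) with UV at 260 nm. Relative concentrations came from peak areas. Half-lives were derived from kinetic model fits: pseudo-first-order or substrate inhibition.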

[2] = Half life in culture medium (25 uM, 37 degree C); type: ADME; procedure, shortened: as §1
[3] = Selectivity index which is the ratio between CC50 and EC50; type: functional
C8166 [4] = test: Ability to reduce 50% viability of C8166 cells acutely infected with HIV-2 strain IIIB; type: functional; details: Homo sapiens, in the assay text read “HIV-2 strain CBL-20” for “HIV-2 strain IIIB”
Procedure, shortened: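 Cytotoxicity in mock-infected cells run in parallel with the antiviral assay: 1 × 10^4 MT-4 or C8166 cells per well with or without various compound concentrations, 4-day incubation at 37 °C, viable cells counted by MTT. CC50 is the dose reducing viability by 50% at day 4. Mean of three independent determinations; variation among duplicates <22%.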

MT4 [5] = test: Effective dose to achieve 50% protection of MT-4 cells from acutely infected HIV-1 strain IIIB; type: functional, cell-based; details: Homo sapiens
Procedure, shortened: (§2)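 Inhibition of virus-induced cytopathogenicity in acutely infected cells. HIV-1 IIIB in MT-4 cells at 100 CCID50; HIV-2 CBL-20 in C8166 cells at 1000 CCID50. 1 × 10^4 cells per well with various compound concentrations, 4 days at 37 °C, viability by MTT. EC50 is the dose giving 50% protection. Mean of three independent determinations.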

C8166 [6] = test: Effective dose to achieve 50% protection of C8166 cells acutely infected with HIV-2 strain IIIB; type: functional, cell-based; details: Homo sapiens, in the assay text read “HIV-2 strain CBL-20” for “HIV-2 strain IIIB”; procedure, shortened: as §2
MT4 [7] = test: Ability to reduce 50% viability of mock-infected MT-4 cells; details: Homo sapiens

Row | half-life at 25 µM [1] | half-life at 25 µM [2] | EC50 (C8166 [6]) | SMILES | SI [3] | CC50 (C8166 [4]) | EC50 (MT4 [5]) | CC50 (MT4 [7])
1 | 1 h | 103 h | – | Cc1cn(C2CC(N=[N+]=[N-])C(COP(=O)(OCCSC(=O)C(C)(C)C)OCCSC(=O)C(C)(C)C)O2)c(=O)[nH]c1=O (stereo not given) | 600 and 245 | – | – | –
2 | < 0.1 h | 9 h | – | CC(=O)SCCOP(=O)(OCCSC(C)=O)OCC1OC(n2cc(C)c(=O)[nH]c2=O)CC1N=[N+]=[N-] (stereo not given) | – | – | – | –
3 | – | – | 6 nM | Cc1cn([C@H]2C[C@H](N=[N+]=[N-])[C@@H](CO)O2)c(=O)[nH]c1=O [ZIDOVUDINE] | 30000 and > 83000 | > 500000 nM | 5 nM | 150000 nM
